High-throughput results as filed in PubChem BioAssay.
SF1 activator: SF-1 (human) activation. Q13285. CHO-K1 Gal4-SF-1 LBD luciferase reporter; % increase over DMSO SF-1-specific signal. activation, % at 10 µM. 1.9% of 65,000 active. AID 522;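 active = activation above the mean activation of all tested compounds plus 3 SD, cut at about 50% in these data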
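Test system: transient Gal4-SF-1 LBD reporter, CHO-K1; Amount: 4,000 CHO-K1 cells per well; Doses: 10 µM only; Timing: compound exposure 20 h at 37 °C; Signal: luciferase light emission; Read-out basis: percent activation relative to DMSO median and mock-transfected background; Control set: DMSO negative control and −SF1 background wells; Replicates: one test per compound.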
M1 antagonist: antagonists of rat M1 muscarinic receptor; CHO-M1 cells, Fluo-4 calcium, ACh EC80 antagonist mode; hits give low values; B-score at 10 µM; AID 628; 3.4% of 64,000 active;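 active = calcium fluorescence response, raw or row-and-column corrected B-score, differing from the plate sample mean either way at a set confidence level, mostly lower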
D1 mod: D1 dopamine receptor (human) allosteric modulation; P21728; HEK293 D1, CRE-luciferase, dopamine EC30 potentiation; actives deviate in either direction; B-score at 10 µM; 5.9% of 58,000 active;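 active = luminescence count or its row- and column-corrected plate score outside the 99.7% band of the plate's sample wells, on either side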
Target sequence (P21728 whole entry, looked up): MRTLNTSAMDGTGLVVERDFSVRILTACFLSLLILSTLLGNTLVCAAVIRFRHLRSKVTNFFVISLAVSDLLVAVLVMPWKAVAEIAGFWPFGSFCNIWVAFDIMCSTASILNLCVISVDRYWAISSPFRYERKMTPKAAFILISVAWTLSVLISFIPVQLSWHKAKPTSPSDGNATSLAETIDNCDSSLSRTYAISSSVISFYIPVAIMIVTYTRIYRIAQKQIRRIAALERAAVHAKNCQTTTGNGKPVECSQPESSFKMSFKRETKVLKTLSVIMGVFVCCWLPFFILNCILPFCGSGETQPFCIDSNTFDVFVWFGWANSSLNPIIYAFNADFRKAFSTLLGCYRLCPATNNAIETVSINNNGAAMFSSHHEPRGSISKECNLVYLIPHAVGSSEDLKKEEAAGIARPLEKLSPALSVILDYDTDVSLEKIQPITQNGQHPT
mHtt clearance: mutant huntingtin protein clearance; HeLa Exon1htt(103Q)mCFP, aggregate imaging; zero = plate's median compound well; inhibition, % at 1.5 µM; 0.42% of 47,000 active;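 active = inhibition of aggregate fluorescence above about 70%, also judged a hit by eye on the cell image, limit read from the data, passing the limit was not always enough; inconclusive = no rule stated for this call; inactive = not judged a hit on image review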;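 note: cells exposed to compound for three days before fixation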
M1 ag: M1 muscarinic receptor agonism; 3% of 64,000 active; CHO-M1 cells, Fluo-4 calcium fluorescence, agonist mode; hits give high values; B-score at 10 µM; AID 626;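 active = fluorescence rise, raw or as B-score row- and column-corrected plate score, outside the 99.7% band of its plate's samples, either direction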
RORa activator: RORA (human) activation | CHO-K1 Gal4-RORA LBD luciferase reporter, luminescence; percent increase over mock-subtracted basal signal | activation, % at 10 µM | 1.5% of 65,000 active | AID 560;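 active = activation above the mean of all tested compounds plus 3 SD, cut at about 49% in these data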
M1 antag conf: M1 muscarinic receptor (rat) antagonism, confirmed; shares compounds with M1 antagonist; calcium response (max-min fluorescence) at 10 µM; CHO-M1 cells, Fluo-4 calcium, ACh EC80 antagonism; hits give low values; 43% of 1,700 active;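 active = calcium response below the same-plate mean of wells given acetylcholine alone at its 80%-effect dose, minus 3 SD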
mGluR4 antag: acts on human mGluR4 in M1 antagonist selectivity test; shares compounds with M1 antagonist; CHO-mGluR4 calcium flux, Fluo-4 fluorescence, glutamate EC80; hits give low values; fluorescence response (max-min) at 10 µM; 0.9% of 1,700 active; AID 678;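 active = fluorescence response below the plate's average for near-maximal glutamate wells, less 3 SD of those wells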;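 note: raw unnormalized fluorescence span taken in the window right after glutamate addition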
Numbers stand for hits. The list is not random: actives were taken first. Their share in the collection is about 11%.

What do the screens show for `O=C(O)C1CC=CCC1C(=O)Nc1ccccc1` (stereo unspecified)?
mHtt clearance: inactive

Results for COc1nc(Nc2cccc(C(F)(F)F)c2)nc(OC)n1 ?
SF1 activator: inactive; M1 antagonist: inactive; D1 mod: inactive; M1 ag: inactive; RORa activator: inactive

How did N#Cc1c(NC(=O)c2cc(-n3cnnc3)ccc2Cl)sc2c1CCCC2 do in these assays?
SF1 activator: inactive; M1 antagonist: -3.2; D1 mod: inactive; M1 ag: inactive; RORa activator: inactive; M1 antag conf: inactive; mGluR4 antag: inactive

What do the screens show for `COc1cc2c(cc1OC)C(C(=O)NCCN1CCOCC1)C1c3ccccc3CCN1C2=O` (stereo unspecified)?
SF1 activator: inactive; M1 antagonist: inactive; D1 mod: inactive; mHtt clearance: inactive; M1 ag: inactive; RORa activator: inactive

Results for CCN(CC)Cc1cc(CC(C(N)=O)C(N)=O)ccc1OC ?
SF1 activator: inactive; M1 antagonist: -2.49; D1 mod: inactive; mHtt clearance: inconclusive; M1 ag: inactive; RORa activator: inactive; M1 antag conf: inactive; mGluR4 antag: inactive

What do the screens show for `CN(C1CCCCC1)S(=O)(=O)c1ccc(S(=O)(=O)N2CCCC2)cc1`?
SF1 activator: inactive; M1 antagonist: -3.3; D1 mod: inactive; M1 ag: inactive; RORa activator: inactive; M1 antag conf: 327; mGluR4 antag: inactive

Results for COc1ccc(S(=O)(=O)N2CCCC2C(=O)Nc2nnc(-c3cccnc3)s2)cc1 (stereo unspecified) ?
SF1 activator: inactive; M1 antagonist: -1.9; D1 mod: inactive; mHtt clearance: inactive; M1 ag: inactive; RORa activator: inactive; M1 antag conf: inactive; mGluR4 antag: inactive

Results for CCN(CC)C(=O)COc1ccc(-c2nnc(N3CCCCC3)c3ccccc23)cc1 ?
SF1 activator: inactive; M1 antagonist: -2.91; D1 mod: inactive; M1 ag: inactive; RORa activator: inactive; M1 antag conf: 531; mGluR4 antag: inactive

What do the screens show for `CN(C)C(=O)CSc1nnc(-c2cc(-c3cccs3)nc3ccccc23)o1`?
SF1 activator: inactive; M1 antagonist: -3.7; D1 mod: inactive; mHtt clearance: inactive; M1 ag: inactive; RORa activator: inactive; M1 antag conf: inactive; mGluR4 antag: inactive

How did CC(=O)c1sc2nc(=O)c(C)nn2c1C do in these assays?
SF1 activator: inactive; M1 antagonist: inactive; D1 mod: inactive; M1 ag: inactive; RORa activator: inactive

Results for COc1ccc(Nc2nc(N3CCCC3)nc3ccccc23)c(OC)c1 ?
SF1 activator: inactive; M1 antagonist: -8.1; D1 mod: inactive; mHtt clearance: inactive; M1 ag: inactive; RORa activator: inactive; M1 antag conf: 342; mGluR4 antag: inactive

How did COCCCNC(=O)CSC1=Nc2ccccc2C2=NC(CC(=O)NCc3ccccc3)C(=O)N12 (stereo unspecified) do in these assays?
SF1 activator: inactive; M1 antagonist: -2.5; D1 mod: inactive; mHtt clearance: inactive; M1 ag: inactive; RORa activator: inactive; M1 antag conf: inactive; mGluR4 antag: inactive

Results for COc1cc(NC(=O)Cc2nn(C)c(=O)c3ccccc23)cc(OC)c1 ?
SF1 activator: inactive; M1 antagonist: inactive; D1 mod: inactive; M1 ag: inactive; RORa activator: inactive

Results for COC(=O)c1sc(S(=O)(=O)N2CCCCC2)c(C(=O)OC)c1C ?
SF1 activator: inactive; M1 antagonist: -4.5; D1 mod: inactive; M1 ag: inactive; RORa activator: inactive; M1 antag conf: 248; mGluR4 antag: inactive

How did COc1cccc(C(c2nnnn2Cc2ccco2)N2CCN(c3cccc(C)c3C)CC2)c1OC (stereo unspecified) do in these assays?
SF1 activator: inactive; M1 antagonist: -4.28; D1 mod: inactive; mHtt clearance: inactive; M1 ag: inactive; RORa activator: inactive; M1 antag conf: inactive; mGluR4 antag: inactive

Results for Clc1ccc(CSC2=NCCCN2)cc1Cl ?
SF1 activator: inactive; M1 antagonist: -4; D1 mod: inactive; M1 ag: inactive; RORa activator: inactive; M1 antag conf: 355; mGluR4 antag: inactive

How did O=C(CSc1nnc(NCc2ccccc2)s1)c1ccco1 do in these assays?
SF1 activator: inactive; M1 antagonist: inactive; D1 mod: inactive; mHtt clearance: inactive; M1 ag: inactive; RORa activator: inactive

How did Cc1ccc(SCCC(=O)N2CCCC2)cc1 do in these assays?
SF1 activator: inactive; M1 antagonist: inactive; D1 mod: inactive; mHtt clearance: inactive; M1 ag: inactive; RORa activator: inactive

Results for CCCCN1C2=C(C(=O)CCC2)C(c2ccc(Cl)c(Cl)c2)C2=C1c1ccccc1C2=O (stereo unspecified) ?
mHtt clearance: inactive

Results for CC(C)CCNC(=O)Cn1c(=O)oc2cc(S(=O)(=O)N3CCc4ccccc43)ccc21 ?
SF1 activator: inactive; M1 antagonist: -4.5; D1 mod: inactive; mHtt clearance: inactive; M1 ag: inactive; RORa activator: inactive; M1 antag conf: 478; mGluR4 antag: inactive

How did O=C(CSc1nc2c(cnn2-c2ccc(F)cc2)c(=O)[nH]1)N1CCCc2ccccc21 do in these assays?
SF1 activator: inactive; M1 antagonist: inactive; D1 mod: inactive; mHtt clearance: inactive; M1 ag: inactive; RORa activator: inactive

What do the screens show for `Cc1ccc(-c2cc(C(=O)NCc3ccco3)no2)cc1`?
SF1 activator: inactive; M1 antagonist: inactive; D1 mod: inactive; M1 ag: inactive; RORa activator: inactive

How did CC(=O)Nc1cc(NC(C)=O)cc(C(=O)NC(C)(C)C)c1 do in these assays?
SF1 activator: inactive; M1 antagonist: inactive; D1 mod: inactive; mHtt clearance: inactive; M1 ag: inactive; RORa activator: inactive

Results for Cc1ccc(NC(=O)C2CCCN2S(=O)(=O)c2cccc3cccnc23)cc1F (stereo unspecified) ?
SF1 activator: inactive; M1 antagonist: inactive; D1 mod: inactive; M1 ag: inactive; RORa activator: inactive

Results for O=C(CCC(=O)c1ccc(F)cc1)OC1CCOC1=O (stereo unspecified) ?
SF1 activator: inactive; M1 antagonist: inactive; D1 mod: inactive; mHtt clearance: inactive; M1 ag: inactive; RORa activator: inactive

Results for COc1ccc(CCNC(=O)COc2ccc(S(=O)(=O)N3CCOCC3)cc2)cc1 ?
SF1 activator: inactive; M1 antagonist: inactive; D1 mod: inactive; M1 ag: inactive; RORa activator: inactive

Results for CCN(CCNS(=O)(=O)c1ccc2[nH]c(=O)sc2c1)c1ccccc1 ?
SF1 activator: inactive; M1 antagonist: -2.4; D1 mod: inactive; mHtt clearance: inactive; M1 ag: inactive; RORa activator: inactive; M1 antag conf: inactive; mGluR4 antag: 156

How did Cc1cc(=O)oc2cc(OC(C)C(=O)N3CCOCC3)ccc12 (stereo unspecified) do in these assays?
mHtt clearance: inactive

Results for N=c1c2c3c(sc2nc2n1CCC2)CCCC3 ?
SF1 activator: inactive; M1 antagonist: -1.9; D1 mod: inactive; M1 ag: inactive; RORa activator: inactive; M1 antag conf: inactive; mGluR4 antag: inactive
